Values after ≈ are worked out from the molar mass of the structure shown. Active and inactive are the calls of the source. No cut-off for these calls is given here.
What was measured:
[1] = molecular target: Acetylcholinesterase (Homo sapiens, UniProt P22303); assay: Inhibition of acetylcholinesterase
[2] = molecular target: Cholinesterase (Homo sapiens, UniProt P06276); assay: Inhibition of butyrylcholinesterase
Method in brief: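 In vitro enzyme inhibition assay, reported as IC50 with the standard error of the mean from five assays.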

[3] = test system: Enterococcus faecalis; assay: Antibacterial activity against Streptococcus faecalis assessed as zone of inhibition at 1.0 mg/mL by agar well diffusion method; format: functional; settings: for zone of inhibition at 1000 µg/mL: read-out: IZ
Method in brief: (§1)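 Agar well diffusion with pure compounds loaded into wells at 1.0 mg/mL. Zone of inhibition read in mm. Ampicillin is the reference for Gram-positive strains and gentamicin for Gram-negative strains.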

[4] = test system: Micrococcus luteus; assay: Antibacterial activity against Micrococcus luteus assessed as zone of inhibition at 1.0 mg/mL by agar well diffusion method; format: functional; settings: for zone of inhibition at 1000 µg/mL: read-out: IZ; method in brief: as §1
[5] = test system: Pseudomonas; assay: Antibacterial activity against Pseudomonas pallida by agar well diffusion method; format: functional
[6] = test system: Bacillus subtilis; assay: Antibacterial activity against Bacillus subtilis assessed as zone of inhibition at 1.0 mg/mL by agar well diffusion method; format: functional; settings: read-out: IZ; method in brief: as §1
[7] = test system: Micrococcus luteus; assay: Antibacterial activity against Micrococcus luteus by agar well diffusion method; format: functional
[8] = test system: Bacillus subtilis; assay: Antibacterial activity against Bacillus subtilis by agar well diffusion method; format: functional
[9] = test system: Pseudomonas; assay: Antibacterial activity against Pseudomonas pallida assessed as zone of inhibition at 1.0 mg/mL by agar well diffusion method; format: functional; settings: for zone of inhibition at 1000 µg/mL: read-out: IZ; method in brief: as §1
[10] = test system: Leishmania major; assay: Antileishmanial activity against Leishmania major; format: functional, organism-based
[11] = test system: Enterococcus faecalis; assay: Antibacterial activity against Streptococcus faecalis assessed as zone of inhibition at 0.25 mg/mL by agar well diffusion method; format: functional; settings: read-out: IZ
Method in brief: (§2)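 Reference antibiotic (ampicillin for these Gram-positive strains) tested by agar well diffusion at 0.25 mg/mL. Inhibition zone diameter recorded in mm.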

[12] = test system: Bacillus subtilis; assay: Antibacterial activity against Bacillus subtilis assessed as zone of inhibition at 0.25 mg/mL by agar well diffusion method; format: functional; settings: read-out: IZ; method in brief: as §2
[13] = test system: Micrococcus luteus; assay: Antibacterial activity against Micrococcus luteus assessed as zone of inhibition at 0.25 mg/mL by agar well diffusion method; format: functional; settings: read-out: IZ; method in brief: as §2

Acetylcholinesterase, sequence (P22303 whole entry): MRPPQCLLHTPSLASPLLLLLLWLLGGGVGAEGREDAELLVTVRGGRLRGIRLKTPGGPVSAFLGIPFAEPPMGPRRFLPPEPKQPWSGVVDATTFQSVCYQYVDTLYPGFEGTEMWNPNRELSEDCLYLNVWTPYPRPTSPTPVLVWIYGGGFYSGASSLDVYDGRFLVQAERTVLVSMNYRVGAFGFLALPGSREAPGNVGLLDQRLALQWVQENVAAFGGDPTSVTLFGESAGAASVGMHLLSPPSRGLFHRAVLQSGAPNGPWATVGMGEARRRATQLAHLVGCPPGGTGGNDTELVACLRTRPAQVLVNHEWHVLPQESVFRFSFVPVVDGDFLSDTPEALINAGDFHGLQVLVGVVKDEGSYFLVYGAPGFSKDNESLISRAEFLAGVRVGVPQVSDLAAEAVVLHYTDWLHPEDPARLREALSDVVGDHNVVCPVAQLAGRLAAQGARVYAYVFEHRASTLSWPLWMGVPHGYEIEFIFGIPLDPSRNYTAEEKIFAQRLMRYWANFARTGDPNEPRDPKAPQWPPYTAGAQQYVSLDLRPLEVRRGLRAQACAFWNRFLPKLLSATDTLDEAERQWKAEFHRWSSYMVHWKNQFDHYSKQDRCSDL
Cholinesterase, sequence (P06276 whole entry): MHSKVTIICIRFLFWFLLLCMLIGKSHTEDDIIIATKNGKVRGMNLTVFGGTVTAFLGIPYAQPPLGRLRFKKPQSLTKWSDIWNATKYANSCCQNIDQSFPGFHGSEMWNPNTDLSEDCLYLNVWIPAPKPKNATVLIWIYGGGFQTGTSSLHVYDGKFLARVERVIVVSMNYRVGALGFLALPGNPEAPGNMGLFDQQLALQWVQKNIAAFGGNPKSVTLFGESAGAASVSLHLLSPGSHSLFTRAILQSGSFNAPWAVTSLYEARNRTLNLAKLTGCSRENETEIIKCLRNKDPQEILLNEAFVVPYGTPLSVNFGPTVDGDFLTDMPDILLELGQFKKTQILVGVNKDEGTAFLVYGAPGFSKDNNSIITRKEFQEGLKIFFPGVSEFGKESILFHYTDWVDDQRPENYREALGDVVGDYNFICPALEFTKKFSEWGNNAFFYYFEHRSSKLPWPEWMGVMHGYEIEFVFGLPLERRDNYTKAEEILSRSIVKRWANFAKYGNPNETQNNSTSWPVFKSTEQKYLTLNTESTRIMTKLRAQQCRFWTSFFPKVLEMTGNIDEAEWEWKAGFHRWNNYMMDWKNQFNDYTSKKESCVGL

Row | Compound | IC50 [10] [µM] | IC50 [1] [µM] | IC50 [2] [µM] | zone of inhibition at 1000 µg/mL [3] [mm] | zone of inhibition at 1000 µg/mL [4] [mm] | MIC [5] [µM] | zone of inhibition at 1000 µg/mL [6] [mm] | MIC [7] [µM] | MIC [8] [µM] | zone of inhibition at 1000 µg/mL [9] [mm] | Activity [3] | Activity [4] | Activity [9] | zone of inhibition at 250 µg/mL [11] [mm] | zone of inhibition at 250 µg/mL [12] [mm] | zone of inhibition at 250 µg/mL [13] [mm]
1 | C[C@@H]([C@H]1CC[C@H]2[C@@H]3CC[C@H]4C[C@@H](N(C)C)CC[C@]4(C)[C@H]3CC[C@]12C)N(C)C | – | 22.1 | 1.6 | 8 | 11 | 167 (≈ 62.6 µg/mL) | 19 | 167 (≈ 62.6 µg/mL) | 83.5 (≈ 31.3 µg/mL) | 14.5 | – | – | – | – | – | –
2 | CN[C@@H](C)[C@H]1CC[C@H]2[C@@H]3CC=C4C(=O)[C@@H](NC(=O)C=C(C)C)CC[C@]4(C)[C@H]3CC[C@]12C | – | 9.9 | 0.6 | – | – | – | 9 | – | 568 (≈ 242 µg/mL) | – | inactive | inactive | inactive | – | – | –
3 | CC1(C)S[C@@H]2[C@H](NC(=O)[C@H](N)c3ccccc3)C(=O)N2[C@H]1C(=O)O [AMPICILLIN] | – | – | – | – | – | – | – | 5.6 (≈ 1.96 µg/mL) | 89.7 (≈ 31.3 µg/mL) | – | – | – | – | 25 | 29 | 26
4 | C[C@@H]([C@H]1CC[C@H]2[C@@H]3CC[C@H]4C[C@@H](N)CC[C@]4(C)[C@H]3CC[C@]12C)N(C)C [CHONEMORPHINE] | – | 28 | 0.5 | 10 | 11.5 | 181 (≈ 62.6 µg/mL) | 16.5 | 90.3 (≈ 31.3 µg/mL) | 90.3 (≈ 31.3 µg/mL) | 14 | – | – | – | – | – | –
5 | CC(C)=CC(=O)N[C@H]1CC[C@@]2(C)[C@@H](CC[C@@H]3[C@@H]2CC[C@]2(C)C([C@H](C)N(C)C)=CC[C@@H]32)[C@H]1O [HOOKERIANAMIDE J] | 11.3 | 48.5 | 0.8 | – | – | 70.7 (≈ 31.3 µg/mL) | 15 | – | 141 (≈ 62.6 µg/mL) | 12 | inactive | inactive | – | – | – | –
6 | C[C@@H]([C@H]1CC=C2[C@@H]3CCC4=C[C@@H](N(C)C)CC[C@]4(C)[C@H]3CC[C@@]21C)N(C)C [HOOKERIANAMIDE K] | 6.8 | 24.2 | 4 | 10 | 9.5 | 169 (≈ 62.6 µg/mL) | 13 | 651 (≈ 241 µg/mL) | 338 (≈ 125 µg/mL) | 10.5 | – | – | – | – | – | –
7 | C/C=C(\C)C(=O)N[C@H]1CC[C@]2(C)[C@H]3CC[C@]4(C)[C@@H]([C@H](C)NC)CC[C@H]4[C@@H]3CC[C@H]2[C@H]1OC(C)=O [SARCOVAGINE C] | 1.5 | 8.1 | 0.4 | 12 | 13.5 | 32.1 (≈ 15.2 µg/mL) | 20 | 64.3 (≈ 30.4 µg/mL) | 64.3 (≈ 30.4 µg/mL) | 17.5 | – | – | – | – | – | –

Now from value to compound, other results behind:

Row | IC50 [10] [µM] | Compound | IC50 [1] [µM] | IC50 [2] [µM] | zone of inhibition at 1000 µg/mL [3] [mm] | zone of inhibition at 1000 µg/mL [4] [mm] | MIC [5] [µM] | zone of inhibition at 1000 µg/mL [6] [mm] | MIC [7] [µM] | MIC [8] [µM] | zone of inhibition at 1000 µg/mL [9] [mm] | Activity [3] | Activity [4] | Activity [9] | zone of inhibition at 250 µg/mL [11] [mm] | zone of inhibition at 250 µg/mL [12] [mm] | zone of inhibition at 250 µg/mL [13] [mm]
8 | 21.3 | C/C=C(\C)C(=O)NC1=CC[C@@]2(C)C(=CC[C@H]3[C@@H]4CC[C@H]([C@H](C)NC)[C@@]4(C)CC[C@@H]32)C1=O | – | – | 10 | 12.5 | 35.6 (≈ 15.1 µg/mL) | 20 | 143 (≈ 60.6 µg/mL) | 35.6 (≈ 15.1 µg/mL) | 16.5 | – | – | – | – | – | –
9 | 0.5 | C[C@@H]1[C@H](O)[C@@H](C)/C=C/C=C/C=C/C=C/C=C/C=C/C=C/[C@H](O[C@@H]2O[C@H](C)[C@@H](O)[C@H](N)[C@@H]2O)C[C@@H]2O[C@](O)(C[C@@H](O)C[C@@H](O)[C@H](O)CC[C@@H](O)C[C@@H](O)CC(=O)O[C@H]1C)C[C@H](O)[C@H]2C(=O)O [AMPHOTERICIN B] | – | – | – | – | – | – | – | – | – | – | – | – | – | – | –
10 | 22.4 | C[C@@H]([C@H]1CC[C@H]2[C@@H]3CC[C@H]4C(=O)C(NC=O)=CC[C@]4(C)[C@H]3CC[C@]12C)N(C)C [HOOKERIANAMIDE H] | – | – | – | 11 | – | 11.5 | 324 (≈ 125 µg/mL) | 324 (≈ 125 µg/mL) | – | inactive | – | inactive | – | – | –
11 | 8.8 | CN[C@@H](C)[C@H]1CC[C@H]2[C@@H]3CC[C@H]4C[C@@H](N(C)C(=O)c5ccccc5)CC[C@]4(C)[C@H]3CC[C@]12C [HOOKERIANAMIDE I] | – | – | 8 | 18 | 69.4 (≈ 31.3 µg/mL) | 17.5 | 34.7 (≈ 15.6 µg/mL) | 69.4 (≈ 31.3 µg/mL) | 18.5 | – | – | – | – | – | –
12 | 7.5 | N=C(N)c1ccc(OCCCCCOc2ccc(C(=N)N)cc2)cc1 [PENTAMIDINE] | – | – | – | – | – | – | – | – | – | – | – | – | – | – | –
13 | 3.3 | CN[C@@H](C)[C@H]1CC[C@H]2[C@@H]3CC[C@H]4[C@@H](OC(C)=O)[C@@H](NC(=O)C=C(C)C)CC[C@]4(C)[C@H]3CC[C@]12C [VAGENINE A] | – | – | 10 | – | 64.3 (≈ 30.4 µg/mL) | 17 | – | 64.3 (≈ 30.4 µg/mL) | 13.5 | – | inactive | – | – | – | –

Source: ChEMBL document CHEMBL1156637, “Bioactive 5alpha-pregnane-type steroidal alkaloids from Sarcococca hookeriana” (J Nat Prod, 2008)
